pIC50: −log10 of the molar value.
How the values were obtained:
[1] = biological target: T1, Tyrosine-protein kinase JAK3 (Homo sapiens) (UniProt P52333); test: Inhibition of recombinant TEL-fused JAK3 (unknown origin) expressed in mouse BAF3 cells assessed as growth inhibition after 72 hrs by CellTiter-Glo or CCK-8 assay; format: cell-based
T1 sequence (whole entry): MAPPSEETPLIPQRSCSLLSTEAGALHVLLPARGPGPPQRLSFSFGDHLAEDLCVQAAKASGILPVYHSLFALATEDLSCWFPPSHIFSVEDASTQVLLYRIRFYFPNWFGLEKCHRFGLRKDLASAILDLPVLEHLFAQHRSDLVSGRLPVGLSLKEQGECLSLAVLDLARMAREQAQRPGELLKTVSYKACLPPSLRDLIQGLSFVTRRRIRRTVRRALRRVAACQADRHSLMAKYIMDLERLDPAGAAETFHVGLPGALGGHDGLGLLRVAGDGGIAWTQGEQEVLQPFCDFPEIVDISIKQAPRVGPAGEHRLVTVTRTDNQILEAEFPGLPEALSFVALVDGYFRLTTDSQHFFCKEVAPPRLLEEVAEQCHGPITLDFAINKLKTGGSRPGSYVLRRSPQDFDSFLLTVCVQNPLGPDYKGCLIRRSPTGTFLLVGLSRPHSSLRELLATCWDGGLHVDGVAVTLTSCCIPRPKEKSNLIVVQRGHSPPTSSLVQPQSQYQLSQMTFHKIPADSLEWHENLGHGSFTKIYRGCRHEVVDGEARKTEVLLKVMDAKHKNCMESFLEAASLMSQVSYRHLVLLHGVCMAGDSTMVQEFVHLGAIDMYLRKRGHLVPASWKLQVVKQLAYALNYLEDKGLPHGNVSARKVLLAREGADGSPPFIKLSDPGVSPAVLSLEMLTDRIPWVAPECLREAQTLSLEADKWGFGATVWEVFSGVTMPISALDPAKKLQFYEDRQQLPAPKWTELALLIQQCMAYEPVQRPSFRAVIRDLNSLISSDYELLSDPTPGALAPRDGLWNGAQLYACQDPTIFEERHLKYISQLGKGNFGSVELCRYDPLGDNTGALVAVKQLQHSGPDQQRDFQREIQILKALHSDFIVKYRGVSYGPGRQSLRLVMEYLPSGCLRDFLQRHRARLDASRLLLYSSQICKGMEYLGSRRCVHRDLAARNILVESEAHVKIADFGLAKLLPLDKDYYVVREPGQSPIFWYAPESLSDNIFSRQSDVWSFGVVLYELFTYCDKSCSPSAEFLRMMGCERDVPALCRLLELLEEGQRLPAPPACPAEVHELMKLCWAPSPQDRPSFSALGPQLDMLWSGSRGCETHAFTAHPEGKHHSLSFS
Summary of the method: (§1)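 Isogenic murine BaF3 cells transformed with TEL-fused kinases, whose proliferation depends on the fused kinase, were used. Parental BaF3 cells served as the general selectivity counter-screen. The anti-proliferative read-out was reported as GI50.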

[2] = biological target: Mast/stem cell growth factor receptor Kit (Homo sapiens) (UniProt P10721); test: Inhibition of recombinant TEL-fused c-KIT (unknown origin) expressed in mouse BAF3 cells assessed as growth inhibition after 72 hrs by CellTiter-Glo or CCK-8 assay; format: cell-based; summary of the method: as §1
[3] = biological target: Receptor-type tyrosine-protein kinase FLT3 (Homo sapiens) (UniProt P36888); test: Inhibition of recombinant TEL-fused FLT3 (unknown origin) expressed in mouse BAF3 cells assessed as growth inhibition after 72 hrs by CellTiter-Glo or CCK-8 assay; format: cell-based; summary of the method: as §1
[4] = biological target: Platelet-derived growth factor receptor beta (Homo sapiens) (UniProt P09619); test: Inhibition of recombinant TEL-fused PDGFR-beta (unknown origin) expressed in mouse BAF3 cells assessed as growth inhibition after 72 hrs by CellTiter-Glo or CCK-8 assay; format: cell-based; summary of the method: as §1
[5] = biological target: T2, Cytoplasmic tyrosine-protein kinase BMX (Homo sapiens) (UniProt P51813)
T2 sequence (whole entry): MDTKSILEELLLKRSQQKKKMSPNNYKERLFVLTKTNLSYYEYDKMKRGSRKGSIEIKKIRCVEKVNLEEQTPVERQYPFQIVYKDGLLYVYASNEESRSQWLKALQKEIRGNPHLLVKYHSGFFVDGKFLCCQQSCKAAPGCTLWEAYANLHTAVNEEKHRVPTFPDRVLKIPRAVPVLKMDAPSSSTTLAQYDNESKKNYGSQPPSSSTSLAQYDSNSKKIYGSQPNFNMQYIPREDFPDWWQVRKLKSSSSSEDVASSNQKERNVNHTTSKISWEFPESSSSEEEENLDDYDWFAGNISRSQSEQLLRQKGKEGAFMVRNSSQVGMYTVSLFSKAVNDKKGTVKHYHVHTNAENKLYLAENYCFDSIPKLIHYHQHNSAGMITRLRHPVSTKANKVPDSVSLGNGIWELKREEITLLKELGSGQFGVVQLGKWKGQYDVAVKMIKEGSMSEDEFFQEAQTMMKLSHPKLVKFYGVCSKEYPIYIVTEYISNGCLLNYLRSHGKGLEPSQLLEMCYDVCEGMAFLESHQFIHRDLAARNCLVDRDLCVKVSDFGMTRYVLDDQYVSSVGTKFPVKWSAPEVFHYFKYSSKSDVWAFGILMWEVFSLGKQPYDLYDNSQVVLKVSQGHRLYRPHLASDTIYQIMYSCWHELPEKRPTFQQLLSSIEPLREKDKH

[6] = biological target: Tyrosine-protein kinase BTK (Homo sapiens, UniProt Q06187); test: Inhibition of full-length recombinant human His-tagged BTK expressed in baculovirus expression system using Poly(4:1 Glu, Tyr) as substrate after 1 hr by ADP-Glo kinase assay
[7] = biological target: Mitogen-activated protein kinase 14 (Homo sapiens, UniProt Q16539); test: Inhibition of full-length recombinant human GST-tagged p38alpha expressed in Escherichia coli by Z'-LYTE assay
[8] = biological target: Platelet-derived growth factor receptor alpha (Homo sapiens) (UniProt P16234); test: Inhibition of recombinant TEL-fused PDGFR-alpha (unknown origin) expressed in mouse BAF3 cells assessed as growth inhibition after 72 hrs by CellTiter-Glo or CCK-8 assay; format: cell-based; summary of the method: as §1
[9] = Growth inhibition of mouse BAF3 cells after 72 hrs by CellTiter-Glo or CCK-8 assay; format: cell-based; summary of the method: as §1
[10] = biological target: Epithelial discoidin domain-containing receptor 1 (Homo sapiens, UniProt Q08345); test: Inhibition of human GST-tagged DDR1 catalytic domain expressed in baculovirus expression system by LanthaScreen assay
[11] = biological target: Tyrosine-protein kinase ABL1 (Homo sapiens) (UniProt P00519); test: Inhibition of recombinant TEL-fused ABL (unknown origin) expressed in mouse BAF3 cells assessed as growth inhibition after 72 hrs by CellTiter-Glo or CCK-8 assay; format: cell-based; summary of the method: as §1
[12] = biological target: Epidermal growth factor receptor (Homo sapiens) (UniProt P00533); test: Inhibition of recombinant TEL-fused EGFR (unknown origin) expressed in mouse BAF3 cells assessed as growth inhibition after 72 hrs by CellTiter-Glo or CCK-8 assay; format: cell-based; summary of the method: as §1
[13] = biological target: Tyrosine-protein kinase Blk (Homo sapiens) (UniProt P51451); test: Inhibition of recombinant TEL-fused BLK (unknown origin) expressed in mouse BAF3 cells assessed as growth inhibition after 72 hrs by CellTiter-Glo or CCK-8 assay; format: cell-based; summary of the method: as §1
Chain of Tyrosine-protein kinase Blk (Homo sapiens) (P51451 2-505 limits assumed): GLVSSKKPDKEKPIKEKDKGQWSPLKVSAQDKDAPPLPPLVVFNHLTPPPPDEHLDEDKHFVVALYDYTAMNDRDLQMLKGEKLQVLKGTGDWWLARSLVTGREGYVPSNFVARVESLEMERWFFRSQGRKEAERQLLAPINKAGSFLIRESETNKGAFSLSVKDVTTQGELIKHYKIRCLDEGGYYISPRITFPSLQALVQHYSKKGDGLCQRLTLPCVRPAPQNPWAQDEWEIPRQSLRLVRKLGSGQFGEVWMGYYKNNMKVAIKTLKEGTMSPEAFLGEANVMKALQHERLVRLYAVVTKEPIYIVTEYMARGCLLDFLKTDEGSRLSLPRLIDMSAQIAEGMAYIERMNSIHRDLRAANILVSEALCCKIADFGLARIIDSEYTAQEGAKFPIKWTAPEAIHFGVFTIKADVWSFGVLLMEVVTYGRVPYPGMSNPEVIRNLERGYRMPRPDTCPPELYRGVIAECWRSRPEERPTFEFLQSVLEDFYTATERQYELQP

Chain of Mast/stem cell growth factor receptor Kit (Homo sapiens) (P10721 whole entry, the tested form may be a part): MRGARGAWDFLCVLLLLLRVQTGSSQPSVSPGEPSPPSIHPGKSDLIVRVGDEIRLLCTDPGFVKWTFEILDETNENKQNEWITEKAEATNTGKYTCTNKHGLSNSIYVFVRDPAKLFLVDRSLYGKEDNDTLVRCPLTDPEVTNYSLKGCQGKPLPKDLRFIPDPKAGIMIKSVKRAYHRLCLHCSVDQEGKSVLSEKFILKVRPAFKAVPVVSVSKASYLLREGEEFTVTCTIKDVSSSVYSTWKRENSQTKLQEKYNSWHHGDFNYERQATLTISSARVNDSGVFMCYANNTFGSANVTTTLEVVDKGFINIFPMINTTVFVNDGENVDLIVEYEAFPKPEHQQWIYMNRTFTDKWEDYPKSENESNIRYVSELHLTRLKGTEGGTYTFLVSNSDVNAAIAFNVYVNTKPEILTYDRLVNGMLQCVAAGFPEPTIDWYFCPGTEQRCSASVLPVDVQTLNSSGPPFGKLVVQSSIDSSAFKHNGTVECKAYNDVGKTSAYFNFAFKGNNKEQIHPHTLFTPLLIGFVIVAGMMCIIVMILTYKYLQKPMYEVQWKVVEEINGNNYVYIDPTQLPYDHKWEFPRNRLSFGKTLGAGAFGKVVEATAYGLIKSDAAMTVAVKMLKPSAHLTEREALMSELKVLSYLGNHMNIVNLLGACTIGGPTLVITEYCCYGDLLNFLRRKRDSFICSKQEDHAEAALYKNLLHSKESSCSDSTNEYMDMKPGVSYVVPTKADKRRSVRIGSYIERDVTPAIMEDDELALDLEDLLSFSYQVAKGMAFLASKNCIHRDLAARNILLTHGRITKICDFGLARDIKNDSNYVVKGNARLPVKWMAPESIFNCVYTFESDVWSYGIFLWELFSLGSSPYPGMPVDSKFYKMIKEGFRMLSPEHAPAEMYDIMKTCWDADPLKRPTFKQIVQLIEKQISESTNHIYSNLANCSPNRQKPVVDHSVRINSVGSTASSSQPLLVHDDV
Chain of Platelet-derived growth factor receptor alpha (Homo sapiens) (P16234 whole entry, the tested form may be a part): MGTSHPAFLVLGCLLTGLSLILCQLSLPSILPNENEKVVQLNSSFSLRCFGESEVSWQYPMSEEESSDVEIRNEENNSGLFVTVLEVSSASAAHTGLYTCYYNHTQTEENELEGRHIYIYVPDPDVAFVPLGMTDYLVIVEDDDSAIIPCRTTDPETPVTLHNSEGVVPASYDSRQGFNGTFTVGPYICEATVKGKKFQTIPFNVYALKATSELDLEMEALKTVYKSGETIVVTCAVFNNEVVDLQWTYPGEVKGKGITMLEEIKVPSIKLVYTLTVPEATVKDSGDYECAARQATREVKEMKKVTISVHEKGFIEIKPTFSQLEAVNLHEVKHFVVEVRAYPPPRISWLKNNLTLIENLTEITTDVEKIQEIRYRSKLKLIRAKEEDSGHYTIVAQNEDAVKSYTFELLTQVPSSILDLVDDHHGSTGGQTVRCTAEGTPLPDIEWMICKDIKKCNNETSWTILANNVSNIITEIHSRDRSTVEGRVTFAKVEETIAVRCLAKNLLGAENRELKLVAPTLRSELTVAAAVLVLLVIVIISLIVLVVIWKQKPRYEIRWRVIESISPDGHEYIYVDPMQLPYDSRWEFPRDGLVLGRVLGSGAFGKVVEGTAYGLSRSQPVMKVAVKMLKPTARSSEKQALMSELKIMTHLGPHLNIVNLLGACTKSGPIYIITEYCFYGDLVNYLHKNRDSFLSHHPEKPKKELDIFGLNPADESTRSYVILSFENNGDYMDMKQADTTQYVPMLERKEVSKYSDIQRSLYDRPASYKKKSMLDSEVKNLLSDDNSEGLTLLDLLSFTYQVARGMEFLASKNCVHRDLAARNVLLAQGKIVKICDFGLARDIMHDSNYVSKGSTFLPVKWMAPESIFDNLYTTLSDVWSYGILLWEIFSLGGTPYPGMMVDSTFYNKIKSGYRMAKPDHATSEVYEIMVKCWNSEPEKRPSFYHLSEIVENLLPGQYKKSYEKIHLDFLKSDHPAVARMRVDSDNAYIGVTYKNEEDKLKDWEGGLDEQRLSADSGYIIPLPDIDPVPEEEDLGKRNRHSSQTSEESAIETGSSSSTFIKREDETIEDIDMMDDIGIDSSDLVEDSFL
Chain of Tyrosine-protein kinase ABL1 (Homo sapiens) (P00519 whole entry, the tested form may be a part): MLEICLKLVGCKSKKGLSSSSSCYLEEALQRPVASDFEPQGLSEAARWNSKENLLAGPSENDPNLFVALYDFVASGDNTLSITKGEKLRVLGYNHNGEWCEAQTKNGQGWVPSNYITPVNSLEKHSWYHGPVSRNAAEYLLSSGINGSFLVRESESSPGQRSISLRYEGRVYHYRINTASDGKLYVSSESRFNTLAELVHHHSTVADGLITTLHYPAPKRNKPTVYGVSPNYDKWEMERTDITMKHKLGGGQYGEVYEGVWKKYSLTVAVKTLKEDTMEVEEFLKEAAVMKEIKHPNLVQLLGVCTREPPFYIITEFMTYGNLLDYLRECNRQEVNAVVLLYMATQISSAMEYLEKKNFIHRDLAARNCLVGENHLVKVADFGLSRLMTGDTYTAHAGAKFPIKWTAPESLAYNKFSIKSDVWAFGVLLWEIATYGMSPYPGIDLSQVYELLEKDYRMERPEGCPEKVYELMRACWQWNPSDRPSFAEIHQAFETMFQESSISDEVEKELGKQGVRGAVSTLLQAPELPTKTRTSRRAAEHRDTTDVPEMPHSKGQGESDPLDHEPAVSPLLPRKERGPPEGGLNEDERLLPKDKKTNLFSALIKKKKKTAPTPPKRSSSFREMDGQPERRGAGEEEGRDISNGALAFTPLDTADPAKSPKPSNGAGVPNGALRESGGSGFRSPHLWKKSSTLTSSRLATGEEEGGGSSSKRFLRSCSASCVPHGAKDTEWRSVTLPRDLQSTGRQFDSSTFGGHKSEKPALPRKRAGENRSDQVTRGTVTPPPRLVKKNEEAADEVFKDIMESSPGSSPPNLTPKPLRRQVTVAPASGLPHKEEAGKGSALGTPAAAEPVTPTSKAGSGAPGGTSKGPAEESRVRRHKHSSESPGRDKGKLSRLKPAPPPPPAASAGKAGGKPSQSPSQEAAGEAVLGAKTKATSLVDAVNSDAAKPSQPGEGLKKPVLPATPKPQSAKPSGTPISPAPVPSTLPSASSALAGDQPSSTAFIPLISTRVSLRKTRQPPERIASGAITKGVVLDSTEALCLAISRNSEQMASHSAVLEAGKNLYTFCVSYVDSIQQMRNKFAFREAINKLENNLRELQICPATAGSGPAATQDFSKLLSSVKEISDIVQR
Chain of Receptor-type tyrosine-protein kinase FLT3 (Homo sapiens) (P36888 whole entry, the tested form may be a part): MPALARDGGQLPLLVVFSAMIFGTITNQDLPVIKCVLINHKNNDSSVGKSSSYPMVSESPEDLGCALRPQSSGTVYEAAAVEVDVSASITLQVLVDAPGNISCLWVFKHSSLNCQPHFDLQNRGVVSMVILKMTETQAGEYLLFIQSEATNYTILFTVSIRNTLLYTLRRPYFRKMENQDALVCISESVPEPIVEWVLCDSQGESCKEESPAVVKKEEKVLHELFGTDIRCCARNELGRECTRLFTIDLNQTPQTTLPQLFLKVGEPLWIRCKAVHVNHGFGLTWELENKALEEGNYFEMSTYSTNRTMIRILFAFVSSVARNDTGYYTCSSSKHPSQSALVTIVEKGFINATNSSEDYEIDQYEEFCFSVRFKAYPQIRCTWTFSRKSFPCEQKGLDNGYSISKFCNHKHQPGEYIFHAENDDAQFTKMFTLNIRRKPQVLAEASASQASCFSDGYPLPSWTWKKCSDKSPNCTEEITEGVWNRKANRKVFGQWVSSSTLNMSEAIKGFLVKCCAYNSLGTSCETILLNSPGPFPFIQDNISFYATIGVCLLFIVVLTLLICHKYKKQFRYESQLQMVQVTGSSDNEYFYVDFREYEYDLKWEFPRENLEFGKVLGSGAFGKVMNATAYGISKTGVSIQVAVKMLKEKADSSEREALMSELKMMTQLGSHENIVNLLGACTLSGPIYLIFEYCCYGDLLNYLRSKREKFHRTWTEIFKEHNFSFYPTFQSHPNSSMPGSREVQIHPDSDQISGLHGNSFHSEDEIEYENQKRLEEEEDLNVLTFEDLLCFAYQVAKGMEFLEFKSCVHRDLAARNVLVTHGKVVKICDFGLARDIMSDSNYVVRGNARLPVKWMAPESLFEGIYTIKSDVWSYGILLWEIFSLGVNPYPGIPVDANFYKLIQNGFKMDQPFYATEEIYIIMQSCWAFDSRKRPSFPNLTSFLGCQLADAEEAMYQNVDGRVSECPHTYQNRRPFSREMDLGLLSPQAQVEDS
Chain of Mitogen-activated protein kinase 14 (Q16539 whole entry, the tested form may be a part): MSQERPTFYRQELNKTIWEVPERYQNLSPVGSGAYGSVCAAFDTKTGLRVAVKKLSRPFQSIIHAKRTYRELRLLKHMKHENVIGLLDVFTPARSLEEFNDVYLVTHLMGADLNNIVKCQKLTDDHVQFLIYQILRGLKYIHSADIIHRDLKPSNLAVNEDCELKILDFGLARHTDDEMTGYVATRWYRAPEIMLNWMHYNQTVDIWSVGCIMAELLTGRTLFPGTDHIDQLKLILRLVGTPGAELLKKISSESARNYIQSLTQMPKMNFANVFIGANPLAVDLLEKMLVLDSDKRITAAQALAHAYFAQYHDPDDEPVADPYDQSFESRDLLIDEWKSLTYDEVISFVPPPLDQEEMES

Row | SMILES | GI50 [1] [µM] | GI50 [2] [nM] | GI50 [3] [µM] | GI50 [4] [nM] | GI50 [5] [nM] | pIC50 [6] | pIC50 [7] | GI50 [8] [nM] | GI50 at 72 h [9] [µM] | pIC50 [10] | GI50 [11] [nM] | GI50 [12] [µM] | GI50 [13] [µM]
1 | CCC(=O)Nc1cc(Nc2ncc(C(=O)Nc3cc(NC(=O)c4cc(OC)c(OC)c(OC)c4)ccc3C)c(NC)n2)ccc1C | > 10 | 2800 | > 10 | 790 | 610 | < 5.00 | 7.05 | 370 | > 10 | 6.67 | 2510 | > 10 | 
2 | CCC(=O)Nc1cc(Nc2ncc(C(=O)Nc3cc(NC(=O)c4cccc(C(F)(F)F)c4)ccc3C)c(NC)n2)ccc1C | 8.3 | 170 | 8.6 | 59 | 85 |  |  | 45 | > 10 |  | 44 | > 10 | 6.5
3 | C=CC(=O)Nc1cc(Nc2ncc(C(=O)Nc3cc(NC(=O)c4cccc(C(F)(F)F)c4)ccc3C)c(NC)n2)ccc1C | > 10 | 380 | > 10 | 130 | 13 |  |  | 99 | > 10 |  | 118 | > 10 | 5.9
